Assays:
HT1080 cells = assay: Live cell imaging of subcellular uptake and wash-out kinetics; format: cell-based
Procedure, shortened: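 HT1080 cells grown in DMEM with non-essential amino acids, 10% FBS and 1% penicillin-streptomycin, then imaged live in glass coverslip-bottom dishes on an inverted deconvolution microscope (40x objective, 37°C, 5% CO2). Prewarmed fluorescent probe was added to 1 μM, with images every second. Cells were then washed twice into drug-free medium. Nuclear and nucleolar regions of interest were fitted to uptake and clearance curves.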

[1] = Mouse plasma clearance of fluorescent probes after intravenous injection; format: in vivo; details: 75 nmol i.v., biexponential fit
Procedure, shortened: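 Nude mice (6–8 weeks) with HT-1080 tumours in dorsal skin window chambers, under 1–2% isoflurane. Vessels labelled with Angiosense-750 or Pacific Blue–dextran. 75 nmol probe in 1:1 dimethylacetamide:solutol plus PBS, sonicated, given by tail-vein catheter during time-lapse intravital imaging (scans every 10 s). Plasma signal taken from intravascular regions of interest and fitted to biexponential decay.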

[2] = Plasma protein binding by rapid equilibrium dialysis; format: in vitro ADME; details: 10 μM in mouse serum, 37°C, 4 hours
Procedure, shortened: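 Probe equilibrated in mouse serum against PBS on a shaker. Both compartments then adjusted with plasma or PBS to a 50:50 PBS:plasma final matrix to even out fluorescence effects. Fluorescence read on a plate reader to give the bound fraction.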

[3] = system: tumor blood vessels of HT-1080 xenografts; details: previous observations; cited from earlier work

Cellular uptake half-life (HT1080 cells; HT1080 cells, 1 μM): 1.18 min
Mouse plasma clearance t1/2,alpha [1]: 5.16 min
Mouse plasma clearance t1/2,beta [1]: 85.7 min
C0 ([1]; read-out: Mouse plasma clearance C0): 7 µM
Mouse plasma protein binding [2]: 99.23% (+/− 0.11%)
Structure (SMILES): Cc1cc(C)n2c1C=C1C=CC(CCC(=O)N3CCN(C(=O)c4cc(Cc5n[nH]c(=O)c6ccccc56)ccc4F)CC3)=[N+]1[B-]2(F)F [olaparib-BODIPY FL]
Washing time to remove non-specific ER staining (HT1080 cells; HT1080 cells after 1 μM incubation, washed with fresh media): Within five minutes
Vascular permeability in tumor vessels versus mouse ear vessels [3]: the same in tumor vessels and mouse ear vessels

Reference: article PMC3981972 (Molecular cancer therapeutics, 2014)
